ChEMBL document CHEMBL1137744, “Parallel synthesis, molecular modelling and further structure-activity relationship studies of new acylthiocarbamates as potent non-nucleoside HIV-1 reverse transcriptase inhibitors” (Eur J Med Chem, 2009)

What was measured:
[1] = Cytotoxicity against human MT4 cells by MTT assay; format: cell-based
Procedure, shortened: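 Uninfected (mock-infected) MT-4 cells were exposed to compound and viability was read by MTT. CC50 is the concentration cutting viability by 50%. Values are means of three separate experiments, with triplicate samples varying by less than 10%.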

[2] = test system: Human immunodeficiency virus 1; assay: Antiviral activity against HIV1 3B infected in human MT4 cells assessed as inhibition of virus-induced cytopathogenicity by MTT assay; format: functional, organism-based; conditions: Human immunodeficiency virus 1, 3B
Procedure, shortened: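 MT-4 cells infected with HIV-1 and read by MTT viability. EC50 is the concentration giving 50% protection of cells from virus-induced cytopathogenicity. Values are means of three separate experiments, with variation among triplicate samples under 10%.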

[3] = Selectivity index, ratio of CC50 for human MT4 cells to EC50 for HIV1 3B; format: toxicity, cell-based; conditions: read-out: Ratio CC50/EC50
Procedure, shortened: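 Computed as CC50/EC50. Both come from MTT readings in MT-4 cells: CC50 is 50% viability loss in mock-infected cells, and EC50 is 50% protection from HIV-1-induced cytopathogenicity. Each is the mean of three experiments.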

Row | Compound | CC50 [1] [µM] | EC50 [2] [µM] | selectivity ratio [3]
1 | Cc1ccc(N(C(=O)c2ccc(Cl)c(Cl)c2)C(=S)OCCN2C(=O)c3ccccc3C2=O)cc1 | 17 | 0.05 | 340
2 | O=C1c2ccccc2C(=O)N1CCOC(=S)N(C(=O)c1ccco1)c1ccc(Cl)cc1Cl | > 100 | 2.6 | > 38
3 | O=C1c2ccccc2C(=O)N1CCOC(=S)N(C(=O)c1ccc(C(F)(F)F)cc1)c1ccc(Cl)cc1 | 10 | 0.005 | 2000
4 | Cc1ccc(C(=O)N(C(=S)OCCN2C(=O)c3ccccc3C2=O)c2ccc(C)cc2)cc1 | 83 | 0.02 | 4150
5 | COc1cccc(OC)c1C(=O)N(C(=S)OCCN1C(=O)c2ccccc2C1=O)c1ccc(C)cc1 | 36 | 22 | 1.6
6 | Cc1ccc(N(C(=O)c2ccc(F)cc2F)C(=S)OCCN2C(=O)c3ccccc3C2=O)cc1 | 20 | 0.03 | 667
7 | O=C1c2ccccc2C(=O)N1CCOC(=S)N(C(=O)c1cccc2ccccc12)c1ccc(Cl)cc1 | 6 | 0.03 | 200
8 | O=C1c2ccccc2C(=O)N1CCOC(=S)N(C(=O)c1ccc(Br)cc1)c1ccc(Br)cc1 | 73 | 0.035 | 2090
9 | O=C1c2ccccc2C(=O)N1CCOC(=S)N(C(=O)c1cc([N+](=O)[O-])ccc1Cl)c1ccc(Cl)cc1 | 45 | 0.07 | 643
10 | Cc1ccc(N(C(=O)c2cc(F)cc(F)c2)C(=S)OCCN2C(=O)c3ccccc3C2=O)cc1 | 54 | 0.05 | 1080
11 | Cc1ccccc1C(=O)N(C(=S)OCCN1C(=O)c2ccccc2C1=O)c1ccc(Cl)cc1 | 21 | 0.04 | 525
12 | Cc1ccc(N(C(=O)c2cccc(Cl)c2Cl)C(=S)OCCN2C(=O)c3ccccc3C2=O)cc1 | 35 | 0.2 | 175
13 | Cc1ccc2c(c1)C(=O)N(CCOC(=S)N(C(=O)c1cccc([N+](=O)[O-])c1)c1ccc(Cl)cc1)C2=O | > 100 | 0.05 | > 2000
14 | O=C1c2ccccc2C(=O)N1CCOC(=S)N(C(=O)c1cccc([N+](=O)[O-])c1)c1c(Cl)cccc1Cl | 58 | 17 | 3.4
15 | O=C1c2ccccc2C(=O)N1CCOC(=S)N(C(=O)c1cccc([N+](=O)[O-])c1)c1ccc(Cl)cc1 | 18 | 0.0015 | 12000
16 | O=C1c2ccccc2C(=O)N1CCOC(=S)N(C(=O)c1ccc(Cl)c(Cl)c1)c1ccc(Cl)cc1 | 35 | 0.009 | 3890
17 | CCCCCOc1ccc(C(=O)N(C(=S)OCCN2C(=O)c3ccccc3C2=O)c2ccc(F)cc2)cc1 | > 100 | 8.5 | > 11.8
18 | Cc1ccc2c(c1)C(=O)N(CCOC(=S)N(C(=O)c1cccs1)c1ccc(Cl)cc1)C2=O | > 100 | 0.02 | > 5000
19 | Cc1ccc(N(C(=O)c2ccc([N+](=O)[O-])cc2Cl)C(=S)OCCN2C(=O)c3ccccc3C2=O)cc1 | 17 | 0.09 | 189
20 | O=C1c2ccccc2C(=O)N1CCOC(=S)N(C(=O)c1ccc(Cl)cc1Cl)c1ccc(Cl)cc1 | 18 | 0.03 | 600
21 | Cc1ccc(N(C(=O)c2ccccc2C)C(=S)OCCN2C(=O)c3ccccc3C2=O)cc1 | > 100 | 0.2 | > 500
22 | COc1cccc(OC)c1C(=O)N(C(=S)OCCN1C(=O)c2ccccc2C1=O)c1ccc(Cl)cc1 | 69 | 0.4 | 172
23 | O=C1c2ccccc2C(=O)N1CCOC(=S)N(C(=O)c1ccccc1[N+](=O)[O-])c1ccc(Cl)cc1 | 21 | 0.07 | 300
